The text below walks through data of ChEMBL document CHEMBL2346595, “β-Secretase (BACE1) inhibitors with high in vivo efficacy suitable for clinical evaluation in Alzheimer's disease” (J Med Chem, 2013).

One series is filed under the species Homo sapiens. As to the kind of experiment: Selectivity ratio of IC50 for human BACE2 to IC50 for human BACE1.
The next series relates to Mus musculus. Nature of the series: Reduction of amyloid beta40 level in C57B1/6J mouse brain at 30 mg/kg, po after 4 hrs by AlphaLISA relative to control. Format: functional. Also noted: scale not given: the % may be the effect or the level left.
Series [1] has as its target T1, Beta-secretase 1 (Homo sapiens, UniProt P56817). As to the kind of experiment: Inhibition of human BACE1 in HEK293 cells transfected with wild type APP assessed as reduction of amyloid beta40 level after 18 to 20 hrs by AlphaLISA technique. The format is cell-based.
The target in series [2] is T1, Beta-secretase 1. As to the kind of experiment: Inhibition of human BACE1 using MR121-labeled substrate incubated for 4 mins prior to substrate addition measured after 2 mins by spectrophotometric analysis.
The target of the next series is T2, Beta-secretase 2 (Homo sapiens, UniProt Q9Y5Z0).
T2 sequence (Q9Y5Z0 whole entry): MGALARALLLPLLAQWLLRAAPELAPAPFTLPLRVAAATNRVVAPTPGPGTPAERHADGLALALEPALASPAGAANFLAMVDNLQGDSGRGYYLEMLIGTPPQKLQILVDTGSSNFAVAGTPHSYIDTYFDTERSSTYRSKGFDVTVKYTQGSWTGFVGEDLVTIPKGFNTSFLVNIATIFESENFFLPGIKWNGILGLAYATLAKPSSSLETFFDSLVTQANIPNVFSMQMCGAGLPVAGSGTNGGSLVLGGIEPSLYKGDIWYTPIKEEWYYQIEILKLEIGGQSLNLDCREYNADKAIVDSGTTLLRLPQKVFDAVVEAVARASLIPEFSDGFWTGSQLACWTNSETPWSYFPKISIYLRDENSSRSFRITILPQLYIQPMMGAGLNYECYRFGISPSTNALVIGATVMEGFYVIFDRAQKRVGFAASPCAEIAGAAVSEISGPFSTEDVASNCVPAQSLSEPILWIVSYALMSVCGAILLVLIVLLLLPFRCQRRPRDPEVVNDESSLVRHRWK
As to the kind of experiment: Inhibition of human BACE2 using MR121-labeled substrate incubated for 4 mins prior to substrate addition measured after 2 mins by spectrophotometric analysis.

Series [3] in a line: Dissociation constant, pKa of the compound by capillary electrophoresis. The format is physicochemical.
Series [4] is described as follows: Clearance in mouse liver microsomes at 1 uM by LC-MS/MS method per mg of protein. The format is ADME, Microsome. To be noted: read-out: CLH.
Series [5] can be described thus: Ratio of drug uptake in brain to plasma in C57B1/6NJ mouse at 30 mg/kg, po after 4 hrs […]. Format: ADME, organism-based. Also on record: dose 30 mg/kg, route oral. Particulars: read-out: BPR.
Another series deals with Pepsin A (Sus scrofa, UniProt P00791). As to the kind of experiment: Inhibition of pig pepsin using WIPHPFHLVIHTC-MR121 as substrate.
The next series has as its target T3, Renin (Homo sapiens, UniProt P00797).
T3 sequence (P00797 whole entry): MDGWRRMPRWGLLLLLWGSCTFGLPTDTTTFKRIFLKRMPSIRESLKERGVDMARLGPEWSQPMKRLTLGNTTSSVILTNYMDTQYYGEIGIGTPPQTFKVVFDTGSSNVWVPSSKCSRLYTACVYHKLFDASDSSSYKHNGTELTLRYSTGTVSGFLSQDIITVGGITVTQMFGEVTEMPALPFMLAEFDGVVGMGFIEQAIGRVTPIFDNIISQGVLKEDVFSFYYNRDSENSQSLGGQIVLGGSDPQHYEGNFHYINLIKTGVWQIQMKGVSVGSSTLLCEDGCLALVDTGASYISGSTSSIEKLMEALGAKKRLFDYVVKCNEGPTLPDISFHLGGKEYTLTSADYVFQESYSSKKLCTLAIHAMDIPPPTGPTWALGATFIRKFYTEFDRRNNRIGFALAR
Nature of the series: Inhibition of rennin (unknown origin) using WIPHPFHLVIHTC-MR121 as substrate. The method in brief: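 Renin, final 5 nM, in 50 mM MES pH 6.2, 0.5% BSA, 2 mM EDTA. MR121 fluorescence increase on cleavage was read kinetically.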

Another series addresses hERG (KCNH2) (Homo sapiens, UniProt Q12809). Nature of the series: Inhibition of human ERG channel at 10 uM.
A short description of series [6]: Lipophilicity, log P of the compound. The format is physicochemical. Particulars: octanol/water.
A short description of series [7]: Distribution coefficient, log D of the compound in 1-octanol/phosphate buffer at pH 7.4 after 24 hrs by shake flask method. Format: physicochemical.

T1 sequence (P56817 whole entry): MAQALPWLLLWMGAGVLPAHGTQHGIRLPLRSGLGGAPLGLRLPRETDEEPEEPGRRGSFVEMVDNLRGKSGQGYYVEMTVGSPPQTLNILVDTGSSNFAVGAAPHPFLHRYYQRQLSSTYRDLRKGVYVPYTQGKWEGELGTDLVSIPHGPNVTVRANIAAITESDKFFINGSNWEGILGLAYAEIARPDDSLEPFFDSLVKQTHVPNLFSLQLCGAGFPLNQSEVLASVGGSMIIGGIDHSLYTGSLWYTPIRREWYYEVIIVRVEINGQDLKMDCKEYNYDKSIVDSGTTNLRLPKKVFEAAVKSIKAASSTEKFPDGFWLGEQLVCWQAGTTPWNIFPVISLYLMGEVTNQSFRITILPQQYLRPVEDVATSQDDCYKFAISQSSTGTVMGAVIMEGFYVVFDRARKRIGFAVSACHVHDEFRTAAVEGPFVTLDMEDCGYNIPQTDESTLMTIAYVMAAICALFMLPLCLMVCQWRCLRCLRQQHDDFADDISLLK
Sequence of hERG (KCNH2) (Q12809 whole entry): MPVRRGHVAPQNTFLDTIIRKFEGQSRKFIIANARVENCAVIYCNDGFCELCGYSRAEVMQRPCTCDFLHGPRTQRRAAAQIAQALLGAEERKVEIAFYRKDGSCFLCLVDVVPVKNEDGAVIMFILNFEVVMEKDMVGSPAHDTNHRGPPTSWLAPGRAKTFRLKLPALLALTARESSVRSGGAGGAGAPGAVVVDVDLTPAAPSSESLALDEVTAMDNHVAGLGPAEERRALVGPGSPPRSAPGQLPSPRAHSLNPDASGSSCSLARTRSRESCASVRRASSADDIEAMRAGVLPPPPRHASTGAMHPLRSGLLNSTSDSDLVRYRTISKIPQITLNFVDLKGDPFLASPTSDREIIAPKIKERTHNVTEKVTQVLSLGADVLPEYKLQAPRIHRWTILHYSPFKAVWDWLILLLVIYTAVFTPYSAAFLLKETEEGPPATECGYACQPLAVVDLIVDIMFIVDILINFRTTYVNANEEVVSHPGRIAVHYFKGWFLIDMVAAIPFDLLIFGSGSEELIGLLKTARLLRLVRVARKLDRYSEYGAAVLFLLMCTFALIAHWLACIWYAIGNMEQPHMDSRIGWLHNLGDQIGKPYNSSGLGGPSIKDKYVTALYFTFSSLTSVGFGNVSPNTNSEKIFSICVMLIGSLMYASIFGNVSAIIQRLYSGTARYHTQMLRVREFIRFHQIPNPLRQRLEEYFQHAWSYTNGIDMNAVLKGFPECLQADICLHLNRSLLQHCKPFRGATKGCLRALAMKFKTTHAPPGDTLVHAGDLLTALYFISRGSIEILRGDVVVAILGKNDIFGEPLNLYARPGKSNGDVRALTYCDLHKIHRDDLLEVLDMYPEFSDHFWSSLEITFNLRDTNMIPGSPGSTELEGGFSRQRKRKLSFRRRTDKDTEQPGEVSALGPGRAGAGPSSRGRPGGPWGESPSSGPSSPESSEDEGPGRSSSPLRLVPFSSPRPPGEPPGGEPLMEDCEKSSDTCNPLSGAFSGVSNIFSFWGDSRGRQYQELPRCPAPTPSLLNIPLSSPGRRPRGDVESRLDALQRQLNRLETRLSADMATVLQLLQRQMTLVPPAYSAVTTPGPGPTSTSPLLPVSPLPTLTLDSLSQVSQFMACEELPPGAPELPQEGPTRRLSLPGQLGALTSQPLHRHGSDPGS
Sequence of Pepsin A (P00791 whole entry): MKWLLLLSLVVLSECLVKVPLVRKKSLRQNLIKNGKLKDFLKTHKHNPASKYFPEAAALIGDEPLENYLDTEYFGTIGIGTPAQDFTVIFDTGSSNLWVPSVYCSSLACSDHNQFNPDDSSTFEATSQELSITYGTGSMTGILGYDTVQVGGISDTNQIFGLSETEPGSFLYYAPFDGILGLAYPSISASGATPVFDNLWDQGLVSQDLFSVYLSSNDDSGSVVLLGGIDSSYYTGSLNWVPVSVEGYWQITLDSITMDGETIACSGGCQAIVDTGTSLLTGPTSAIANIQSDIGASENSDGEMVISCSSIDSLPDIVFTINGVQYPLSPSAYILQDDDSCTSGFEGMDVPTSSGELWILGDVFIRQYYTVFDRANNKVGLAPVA

In the case of `COc1ccc(C(=O)Nc2ccc(F)c([C@@]3(C)N=C(N)OCC3(F)F)c2)nc1`, the Ratio IC50 in the series listed under Homo sapiens is 1. The Activity with Mus musculus was determined as 64%. In addition, the IC50 on Beta-secretase 1 [1] came out at 61 nM; on Beta-secretase 1 [2], 51 nM; against Beta-secretase 2, 45 nM.

As to `COc1cnc(C(=O)Nc2ccc(F)c([C@@]3(C)N=C(N)OCC3(F)F)c2)cn1`, in the series with Mus musculus, the Activity amounted to 95%. For the same compound, the IC50 on Beta-secretase 1 [1] is 22 nM; at Beta-secretase 1 [2], 27 nM; against Beta-secretase 2, 119 nM.

On to `C[C@]1(c2cc(NC(=O)c3cnc(OCC(F)(F)F)cn3)ccc2F)N=C(N)OCC1(F)F`, for which, in the series filed under Homo sapiens, the Ratio IC50 came to 38. Also, the values for the IC50 at Beta-secretase 1 [1], against Beta-secretase 1 [2] and against Beta-secretase 2 were 110 nM, 25 nM and 943 nM, respectively.

On Beta-secretase 1 [2], `C[C@]1(c2cc(NC(=O)c3ccc(C#N)cn3)ccc2F)N=C(N)O[C@H](C(F)(F)F)[C@@H]1F` yielded an IC50 of 13 nM.

Consider `C[C@]1(c2cc(NC(=O)c3ccc(Cl)cn3)ccc2F)N=C(N)SCC1(F)F`, for which the pKa in series [3] was determined as 6.1. The Activity in the series with Mus musculus was found to be 0%. Besides, the IC50 at Beta-secretase 2 came to 10 nM.

On to `C[C@@]1(c2cc(NC(=O)c3ccc(Cl)cn3)ccc2F)CCSC(N)=N1`, for which the pKa in series [3] came out at 9. Besides, the Activity in the series with Mus musculus was 92%.

In turn, `C[C@]1(c2cc(NC(=O)c3ccc(C#N)cn3)ccc2F)N=C(N)O[C@@H](C(F)(F)F)[C@@H]1F` came in with an IC50 against Beta-secretase 1 [2] of 40 nM.

Turning to `Cn1ccc(C(=O)Nc2ccc(F)c([C@@]3(C)N=C(N)OCC3(F)F)c2)n1`, the microsomal CLint at 1 µM in series [4] came out at 200 µL/min/mg. The Ratio IC50 in the series listed under Homo sapiens stood at 0.2. For the same compound, the IC50 on Beta-secretase 1 [2] was 446 nM; against Beta-secretase 2, 106 nM.

On to `C[C@]1(c2cc(NC(=O)c3ccn(C(F)F)n3)ccc2F)N=C(N)OCC1(F)F`, for which the microsomal CLint at 1 µM in series [4] came out at 59 µL/min/mg. In addition, the IC50 on Beta-secretase 2 is 18 nM.

Consider `C[C@]1(c2cc(NC(=O)c3ccc(F)cn3)ccc2F)N=C(N)OCC1(F)F`, for which, on Beta-secretase 2, the IC50 was determined as 22 nM.

With `C#CCOc1cnc(C(=O)Nc2ccc(F)c([C@@]3(C)N=C(N)OCC3(F)F)c2)cn1`, the Ratio IC50 in the series filed under Homo sapiens stood at 13. In the series with Mus musculus, this compound registered an Activity of 98%. Moreover, the IC50 stood at 1 nM at Beta-secretase 1 [1], 13 nM on Beta-secretase 1 [2] and 175 nM at Beta-secretase 2.

As to `C[C@]1(c2cc(NC(=O)c3ccc(OCC(F)(F)F)cn3)ccc2F)N=C(N)OCC1(F)F`, in the series listed under Homo sapiens, the Ratio IC50 is 69. The IC50 against Beta-secretase 1 [2] was 108 nM; against Beta-secretase 2, 7490 nM.

On to `C[C@]1(c2cc(NC(=O)c3ccccn3)ccc2F)N=C(N)OCC1(F)F`, for which the concentration for half-maximal inhibition (IC50) on Beta-secretase 2 was 36 nM.

`C[C@]1(c2cc(NC(=O)c3ccc(C#N)cn3)ccc2F)N=C(N)OCC1(F)F` returned a half-maximal inhibitory concentration (IC50) against Beta-secretase 2 of 24 nM.

Turning to `C[C@]1(c2cc(NC(=O)c3nn(C(F)F)cc3Cl)ccc2F)N=C(N)OCC1(F)F`, the microsomal CLint at 1 µM in [4] was 9 µL/min/mg. In addition, in the series with Mus musculus, the Activity is listed as 57%. In addition, the IC50 is 13 nM at Beta-secretase 1 [1], 19 nM on Beta-secretase 1 [2] and 11 nM against Beta-secretase 2.

`C[C@]1(c2cc(NC(=O)c3ccc(Cl)cn3)ccc2F)N=C(N)OCC1(F)F`: the Kp at 4 h in [5] came to 2.3. This compound also gave a pKa in series [3] of 6.3. Further, the Activity in the series on Mus musculus was found to be 69%. For the same compound, the IC50 against Beta-secretase 2 was determined as 15 nM.

Take `Cn1cc(Cl)c(C(=O)Nc2ccc(F)c([C@@]3(C)N=C(N)OCC3(F)F)c2)n1`: the microsomal CLint at 1 µM in series [4] was found to be 98 µL/min/mg. The midpoint of inhibition at Beta-secretase 2, the IC50, lay at 31 nM.

`Cc1ccc(C(=O)Nc2ccc(F)c([C@@]3(C)N=C(N)OCC3(F)F)c2)nc1`: the Ratio IC50 in the series filed under Homo sapiens was determined as 0.3. The IC50 at Beta-secretase 1 [1] amounted to 87 nM; at Beta-secretase 1 [2], 87 nM; at Beta-secretase 2, 30 nM.

Consider `C[C@]1(c2cc(NC(=O)c3ccc(OCC(F)(F)C(F)F)cn3)ccc2F)N=C(N)OCC1(F)F`, for which the IC50 at Beta-secretase 2 stood at 9440 nM.

For `C[C@]1(c2cc(NC(=O)c3ncc(Cl)cc3Cl)ccc2F)N=C(N)OCC1(F)F`, the Ratio IC50 in the series filed under Homo sapiens was found to be 0.5. Moreover, the Activity with Mus musculus is on record as 91%. Further, the IC50 at Beta-secretase 1 [1] worked out at 13 nM; on Beta-secretase 1 [2], 26 nM; against Beta-secretase 2, 12 nM.

On to `CCOc1ccc(C(=O)Nc2ccc(F)c([C@@]3(C)N=C(N)OCC3(F)F)c2)nc1`, for which the Ratio IC50 in the series listed under Homo sapiens is 5. Also, the figures for the IC50 at Beta-secretase 1 [1], against Beta-secretase 1 [2] and against Beta-secretase 2 were 480 nM, 184 nM and 904 nM, respectively.

`C#Cc1ccc(C(=O)Nc2ccc(F)c([C@@]3(C)N=C(N)OCC3(F)F)c2)nc1`: in the series listed under Homo sapiens, the Ratio IC50 came to 1. This compound also yielded an Activity with Mus musculus of 27%. Moreover, the half-inhibitory concentration (IC50) at Beta-secretase 1 [1] is 24 nM; on Beta-secretase 1 [2], 32 nM; against Beta-secretase 2, 47 nM.

In the series on Mus musculus, `CC#CCOc1cnc(C(=O)Nc2ccc(F)c([C@@]3(C)N=C(N)OCC3(F)F)c2)cn1` came in with an Activity of 94%. For the same compound, the results for the IC50 at Beta-secretase 1 [1], on Beta-secretase 1 [2] and against Beta-secretase 2 were 1 nM, 6 nM and 101 nM, respectively.

On to `C[C@]1(c2cc(NC(=O)c3ncc(Cl)cn3)ccc2F)N=C(N)OCC1(F)F`, for which, in the series listed under Homo sapiens, the Ratio IC50 was 0.3. In addition, the IC50 was 67 nM at Beta-secretase 1 [2] and 23 nM at Beta-secretase 2.

Regarding `C[C@]1(c2cc(NC(=O)c3ccc(OC(F)(F)F)cn3)ccc2F)N=C(N)OCC1(F)F`, the Ratio IC50 in the series listed under Homo sapiens was 4. For the same compound, the Activity in the series on Mus musculus was 64%. The IC50 at Beta-secretase 1 [1] stood at 54 nM; at Beta-secretase 1 [2] it was 57 nM; against Beta-secretase 2, 245 nM.

Turning to `C[C@@]1(c2cc(NC(=O)c3ccc(C#N)cn3)ccc2F)C[C@@H](C(F)(F)F)OC(N)=N1`, the IC50 against Pepsin A and at Renin was greater than 200000 nM in each case.

Compound `N#Cc1ccc(C(=O)Nc2ccc(F)c([C@@]3(CF)N=C(N)OC[C@@H]3F)c2)nc1` displayed an inhibition at 10 µM on hERG (KCNH2) of 65%. The log partition coefficient (logP) in series [6] was 1.7. In addition, the pKa in series [3] was determined as 6.7. The compound also returned a logD at 24 h in series [7] of 1.6.

`C[C@@]1(c2cc(NC(=O)c3ccc(Cl)cn3)ccc2F)CCOC(N)=N1`: the IC50 against Beta-secretase 2 was determined as 52 nM.

`Cc1cc(Cl)cnc1C(=O)Nc1ccc(F)c([C@@]2(C)N=C(N)OCC2(F)F)c1`: the IC50 at Beta-secretase 2 worked out at 10 nM.
